# Experimental data collected from several papers.
# Compare with care: the assays were run in different laboratories.
# TNKS: Poly [ADP-ribose] polymerase tankyrase-1 (TNKS, Homo sapiens, UniProt O95271)
# PSMB6/PSMB5/PSMB7: PSMB6/PSMB5/PSMB7 (Homo sapiens, UniProt P28072+P28074+Q99436)
# NTRK3: NT-3 growth factor receptor (NTRK3, Homo sapiens, UniProt Q16288)
target,assay,system,conditions,inhibition [%],Structure (SMILES)
TNKS,"enzyme activity, inhibitor",,0.1 µM,3,Cc1ccc(C)c(NC(=O)CSc2nnc(Cc3cc(=O)[nH]c(=O)[nH]3)n2-c2ccc(Cl)cc2)c1
PSMB6/PSMB5/PSMB7,"enzyme activity in cells, inhibitor",MCF7,20 µg/mL,55,COC(=O)c1c(O)ccc(O)c1C(=O)c1c(O)cc2c(c1O)[C@@H]1C=C[C@]3(C2)C(=C(O)c2c(O)cc(C)cc2[C@@H]3OC(C)=O)C1=O
NTRK3,"enzyme activity, inhibitor, FRET",,1 µM,17.3,O=C(Nc1ccc2[nH]ncc2c1)c1cccc(NC(=S)Nc2ccc(C(F)(F)F)cc2)c1
"Prothrombin (Rattus norvegicus, UniProt P18292)","enzyme activity, inhibitor",,200 µg/mL,46,CC1=C(/C=C/C(C)=C/C=C/C(C)=C/CO)C(C)(C)CCC1
"C-X-C chemokine receptor type 4 (CXCR4, Homo sapiens, UniProt P61073)","calcium signal, antagonist",U87.CD4.CXCR4,4 µM,11,OCc1cc(C(O)CNCCCCCCOCCCCc2ccccc2)ccc1O (stereo not drawn)
"Cathepsin E (CTSE, Homo sapiens, UniProt P14091)","enzyme activity, inhibitor",,10 µM,86,C[C@H]1C[C@@H](N2C(=N)N[C@](C)(c3cccc(Nc4ccc(C5CC5)nc4)c3Cl)CC2=O)CCO1
"Mitogen-activated protein kinase 3 (MAPK3, Homo sapiens, UniProt P27361)","target engagement in cells, inhibitor, chemoproteomics",A-375,0.5 µM,-44.6,CCN1CCN(Cc2ccc(NC(=O)c3ccc(C)c(Oc4ccnc5[nH]ccc45)c3)cc2C(F)(F)F)CC1
PSMB6/PSMB5/PSMB7,"enzyme activity in cells, inhibitor",MCF7,20 µg/mL,13,COC(=O)[C@@]12Oc3c(c(O)cc4c3[C@@H]3C=C[C@]5(C4)C(=C(O)c4c(O)cc(C)cc4[C@@H]5OC(C)=O)C3=O)C(O)=C1C(=O)C=C[C@@H]2O
TNKS,"enzyme activity, inhibitor",,10 µM,7,Ic1cccc2cnccc12
"Cyclin-dependent kinase 9, with cyclin T1 (CDK9, Homo sapiens, UniProt P50750)","enzyme activity, inhibitor, FRET",,0.1 µM,5,CN(C)C1CCN(CC#Cc2nn(C3CCCC3)c3nc(NCc4ccccc4)ncc23)C1 (stereo not drawn)
"Dual specificity mitogen-activated protein kinase kinase 7 (MAP2K7, Homo sapiens, UniProt O14733)","enzyme activity, inhibitor",,0.3 µM,9,CNC(=O)c1cc(Oc2ccc(NC(=O)Nc3ccc(Cl)c(C(F)(F)F)c3)cc2)ccn1
NTRK3,"enzyme activity, inhibitor, FRET",,1 µM,23,CN1CCN(CC(=O)Nc2cccc(C(=O)Nc3ccc4[nH]ncc4c3)c2)CC1
